Key:
Settings in all cases: tested as the 18F-labelled form
[1] = species on record: Rattus norvegicus; assay: Regional uptake of [18F]AFA in frontal cortex of rat pretreated with compound citalopram; n=3; assay type: functional, organism-based
Outline: (§1)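 Male Sprague-Dawley rats, three per group, received blocker (2 mg/kg iv in saline) or saline only (controls) 10–15 min before about 20 µCi of tail-vein F-18 radioligand. Killed 60 min after tracer. Blood and brain regions weighed and gamma-counted. %ID/g was decay- and tail-corrected; mean ± SD.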

[2] = species on record: Rattus norvegicus; assay: Regional uptake of [18F]AFA in blood of rat pretreated with compound 7c; n=3; assay type: functional, organism-based
[3] = species on record: Rattus norvegicus; assay: Regional uptake of [18F]-AFA in frontal cortex of rat pretreated with compound 7c; n=3; assay type: functional, organism-based
[4] = biological target: Sodium-dependent serotonin transporter (Rattus norvegicus) (UniProt P31652); assay: Specific binding in rat hypothalamus at 120 min postinjection in vivo; assay type: functional, organism-based
Outline: (§2)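 Male Sprague-Dawley rats, n=3 per time point, received about 20 µCi of F-18 radioligand in saline iv by tail vein and were killed at 10–120 min. %ID/g was measured with decay and tail-residual correction. Hypothalamic specific binding = (%ID/g hypothalamus − %ID/g cerebellum)/%ID/g cerebellum; mean ± SD.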

[5] = species on record: Rattus norvegicus; assay: Regional uptake of [18F]AFA in hypothalamus of rat pretreated with compound citalopram; n=3; assay type: functional, organism-based; outline: as §1
[6] = biological target: Sodium-dependent serotonin transporter (Rattus norvegicus) (UniProt P31652); assay: Specific binding of [18F]AFA in rat thalamus after GBR-12935 treatment; n=3; assay type: functional, tissue-based
Outline: (§3)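 Rats, three per group, were pretreated iv with blocker at 2 mg/kg in saline, or with saline as control, 10–15 min before tail-vein F-18 radioligand (about 20 µCi). Killed at 60 min and regional %ID/g determined. Specific binding = (region activity − cerebellum activity)/cerebellum activity; mean ± SD.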

[7] = species on record: Rattus norvegicus; assay: Regional uptake of [18F]AFA in hippocampus of rat pretreated with compound citalopram; n=3; assay type: functional, organism-based; outline: as §1
[8] = biological target: Sodium-dependent serotonin transporter (Rattus norvegicus) (UniProt P31652); assay: Specific binding in rat hypothalamus at 90 min postinjection in vivo; assay type: functional, organism-based; outline: as §2
[9] = biological target: Sodium-dependent serotonin transporter (Rattus norvegicus) (UniProt P31652); assay: Specific binding of [18F]AFA in rat thalamus after citalopram treatment; n=3; assay type: functional, tissue-based; outline: as §3
[10] = species on record: Rattus norvegicus; assay: Regional uptake of [18F]AFA in cerebellum of rat pretreated with compound GBR-12935; n=3; assay type: functional, organism-based; outline: as §1
[11] = biological target: Sodium-dependent serotonin transporter (Rattus norvegicus) (UniProt P31652); assay: Specific binding in rat hypothalamus at 30 min postinjection in vivo; assay type: functional, organism-based; outline: as §2
[12] = species on record: Rattus norvegicus; assay: Regional uptake of [18F]AFA in hippocampus of rat pretreated with compound 7c; n=3; assay type: functional, organism-based
[13] = biological target: Sodium-dependent serotonin transporter (Rattus norvegicus) (UniProt P31652); assay: Specific binding of [18F]-AFA in rat striatum after nisoxetine treatment; n=3; assay type: functional, tissue-based; outline: as §3
[14] = biological target: Sodium-dependent serotonin transporter (Rattus norvegicus) (UniProt P31652); assay: Specific binding of [18F]AFA in rat hypothalamus after GBR-12935 treatment; n=3; assay type: functional, tissue-based; outline: as §3
[15] = biological target: Sodium-dependent serotonin transporter (Rattus norvegicus) (UniProt P31652); assay: Specific binding of [18F]AFA in rat hypothalamus after nisoxetine treatment; n=3; assay type: functional, tissue-based; outline: as §3
[16] = biological target: Sodium-dependent serotonin transporter (Rattus norvegicus) (UniProt P31652); assay: Specific binding of [18F]-AFA in rat striatum after citalopram treatment; n=3; assay type: functional, tissue-based; outline: as §3
[17] = species on record: Rattus norvegicus; assay: Regional uptake of [18F]AFA in thalamus of rat pretreated with compound citalopram; n=3; assay type: functional, organism-based; outline: as §1
[18] = species on record: Rattus norvegicus; assay: Regional uptake of [18F]AFA in cerebellum of rat pretreated with compound 7c; n=3; assay type: functional, organism-based
[19] = species on record: Rattus norvegicus; assay: Regional uptake of [18F]AFA in thalamus of rat pretreated with compound 7c; n=3; assay type: functional, organism-based
[20] = species on record: Rattus norvegicus; assay: Regional uptake of [18F]AFA in striatum of rat pretreated with compound citalopram; n=3; assay type: functional, organism-based; outline: as §1
[21] = species on record: Rattus norvegicus; assay: Regional uptake of [18F]-AFA in blood of rat pretreated with compound citalopram; n=3; assay type: functional, organism-based; outline: as §1
[22] = biological target: Sodium-dependent serotonin transporter (Rattus norvegicus) (UniProt P31652); assay: Specific binding in rat hypothalamus at 60 min postinjection in vivo; assay type: functional, organism-based; outline: as §2
[23] = species on record: Rattus norvegicus; assay: Regional uptake of [18F]AFA in frontal cortex of rat pretreated with compound GBR-12935; n=3; assay type: functional, organism-based; outline: as §1
[24] = species on record: Rattus norvegicus; assay: Regional uptake of [18F]-AFA in blood of rat pretreated with compound GBR-12935; n=3; assay type: functional, organism-based; outline: as §1
[25] = biological target: Sodium-dependent serotonin transporter (Rattus norvegicus) (UniProt P31652); assay: Specific binding of [18F]AFA in rat frontal cortex after GBR-12935 treatment; n=3; assay type: functional, tissue-based; outline: as §3
[26] = biological target: Sodium-dependent serotonin transporter (Rattus norvegicus) (UniProt P31652); assay: Specific binding of [18F]AFA in rat striatum after GBR-12935 treatment; n=3; assay type: functional, tissue-based; outline: as §3
[27] = species on record: Rattus norvegicus; assay: Regional uptake of [18F]AFA in cerebellum of rat pretreated with compound citalopram; n=3; assay type: functional, organism-based; outline: as §1
[28] = species on record: Rattus norvegicus; assay: Regional uptake of [18F]-AFA in hypothalamus of rat pretreated with compound nisoxetine; n=3; assay type: functional, organism-based; outline: as §1
[29] = species on record: Rattus norvegicus; assay: Regional uptake of [18F]AFA in frontal cortex of rat pretreated with compound nisoxetine; n=3; assay type: functional, organism-based; outline: as §1
[30] = species on record: Rattus norvegicus; assay: Regional uptake of [18F]AFA in hippocampus of rat pretreated with compound nisoxetine; n=3; assay type: functional, organism-based; outline: as §1
[31] = biological target: Sodium-dependent serotonin transporter (Rattus norvegicus) (UniProt P31652); assay: Specific binding of [18F]AFA in rat frontal cortex after citalopram treatment; n=3; assay type: functional, tissue-based; outline: as §3
[32] = species on record: Rattus norvegicus; assay: Regional uptake of [18F]AFA in hypothalamus of rat pretreated with compound 7c; n=3; assay type: functional, organism-based
[33] = species on record: Rattus norvegicus; assay: Regional uptake of [18F]AFA in cerebellum of rat pretreated with compound nisoxetine; n=3; assay type: functional, organism-based; outline: as §1
[34] = biological target: Sodium-dependent serotonin transporter (Rattus norvegicus) (UniProt P31652); assay: Specific binding of [18F]AFA in rat thalamus after nisoxetine treatment; n=3; assay type: functional, tissue-based; outline: as §3
[35] = biological target: Sodium-dependent serotonin transporter (Rattus norvegicus) (UniProt P31652); assay: Specific binding of [18F]AFA in rat hippocampus after nisoxetine treatment; n=3; assay type: functional, tissue-based; outline: as §3
[36] = biological target: Sodium-dependent serotonin transporter (Rattus norvegicus) (UniProt P31652); assay: Specific binding of [18F]AFA in rat hypothalamus after citalopram treatment; n=3; assay type: functional, tissue-based; outline: as §3
[37] = biological target: Sodium-dependent serotonin transporter (Rattus norvegicus) (UniProt P31652); assay: Specific binding of [18F]AFA in rat hippocampus after GBR-12935 treatment; n=3; assay type: functional, tissue-based; outline: as §3
[38] = species on record: Rattus norvegicus; assay: Regional uptake of [18F]-AFA in striatum of rat pretreated with compound GBR-12935; n=3; assay type: functional, organism-based; outline: as §1
[39] = species on record: Rattus norvegicus; assay: Regional uptake of [18F]AFA in thalamus of rat pretreated with compound GBR-12935; n=3; assay type: functional, organism-based; outline: as §1
[40] = species on record: Rattus norvegicus; assay: Regional uptake of [18F]AFA in striatum of rat pretreated with compound nisoxetine; n=3; assay type: functional, organism-based; outline: as §1
[41] = species on record: Rattus norvegicus; assay: Regional uptake of [18F]AFA in hippocampus of rat pretreated with compound GBR-12935; n=3; assay type: functional, organism-based; outline: as §1
[42] = biological target: Sodium-dependent serotonin transporter (Rattus norvegicus) (UniProt P31652); assay: Specific binding of [18F]AFA in rat hippocampus after citalopram treatment; n=3; assay type: functional, tissue-based; outline: as §3
[43] = species on record: Rattus norvegicus; assay: Regional uptake of [18F]AFA in hypothalamus of rat pretreated with compound GBR-12935; n=3; assay type: functional, organism-based; outline: as §1
[44] = species on record: Rattus norvegicus; assay: Regional uptake of [18F]AFA in blood of rat pretreated with compound nisoxetine; n=3; assay type: functional, organism-based; outline: as §1
[45] = species on record: Rattus norvegicus; assay: Regional uptake of [18F]AFA in thalamus of rat pretreated with compound nisoxetine; n=3; assay type: functional, organism-based; outline: as §1
[46] = species on record: Rattus norvegicus; assay: Regional uptake of [18F]AFA in striatum of rat pretreated with compound 7c; n=3; assay type: functional, organism-based
[47] = biological target: Sodium-dependent serotonin transporter (Rattus norvegicus) (UniProt P31652); assay: Specific binding in rat hypothalamus at 10 min postinjection in vivo; assay type: functional, organism-based; outline: as §2
[48] = biological target: Sodium-dependent serotonin transporter (Rattus norvegicus) (UniProt P31652); assay: Specific binding of [18F]AFA in rat frontal cortex after nisoxetine treatment; n=3; assay type: functional, tissue-based; outline: as §3

Sodium-dependent serotonin transporter (Rattus norvegicus), sequence (P31652 whole entry): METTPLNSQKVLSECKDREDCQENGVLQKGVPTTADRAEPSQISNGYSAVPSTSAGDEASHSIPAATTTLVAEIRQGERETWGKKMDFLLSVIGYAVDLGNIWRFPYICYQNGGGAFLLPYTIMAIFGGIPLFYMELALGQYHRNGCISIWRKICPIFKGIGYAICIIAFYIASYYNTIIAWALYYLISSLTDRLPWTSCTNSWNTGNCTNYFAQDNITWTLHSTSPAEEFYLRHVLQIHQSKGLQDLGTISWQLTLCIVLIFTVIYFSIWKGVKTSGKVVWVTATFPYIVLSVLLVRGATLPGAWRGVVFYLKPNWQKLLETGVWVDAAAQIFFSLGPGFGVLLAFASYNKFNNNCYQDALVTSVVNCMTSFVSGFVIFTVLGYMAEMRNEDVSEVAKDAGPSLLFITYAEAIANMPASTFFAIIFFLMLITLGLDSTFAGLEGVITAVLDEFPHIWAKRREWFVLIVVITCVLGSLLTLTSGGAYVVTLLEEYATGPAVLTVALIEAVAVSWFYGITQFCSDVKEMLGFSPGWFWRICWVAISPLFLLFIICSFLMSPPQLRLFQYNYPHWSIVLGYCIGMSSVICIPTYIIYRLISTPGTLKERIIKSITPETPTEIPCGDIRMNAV

Specific binding (dimensionless ratio) [4]: 4.92
Specific binding [6]: 4.57 %ID/g
Specific binding (dimensionless ratio) [8]: 5.61
Specific binding [9]: 0.98 %ID/g
Specific binding [11]: 2.23 %ID/g
Specific binding [13]: 2.45 %ID/g
Specific binding [14]: 4.3 %ID/g
Specific binding [15]: 3.82 %ID/g
Specific binding [16]: 0.6 %ID/g
Specific binding [22]: 4.09 %ID/g
Specific binding [25]: 2.81 %ID/g
Specific binding [26]: 2.56 %ID/g
Specific binding [31]: 0.64 %ID/g
Specific binding [34]: 3.53 %ID/g
Specific binding [35]: 1.96 %ID/g
Specific binding [36]: 0.65 %ID/g
Specific binding [37]: 2.21 %ID/g
Specific binding [42]: 0.81 %ID/g
Specific binding [47]: 0.89 %ID/g
Specific binding [48]: 2.88 %ID/g
Compound: CN(C)Cc1ccccc1Sc1ccc(F)cc1N
Uptake [1]: 0.11 %ID/g
Uptake [2]: 0.07 %ID/g
Uptake [3]: 0.14 %ID/g
Uptake [5]: 0.1 %ID/g
Uptake [7]: 0.11 %ID/g
Uptake [10]: 0.09 %ID/g
Uptake [12]: 0.13 %ID/g
Uptake [17]: 0.13 %ID/g
Uptake [18]: 0.06 %ID/g
Uptake [19]: 0.15 %ID/g
Uptake [20]: 0.1 %ID/g
Uptake [21]: 0.08 %ID/g
Uptake [23]: 0.33 %ID/g
Uptake [24]: 0.09 %ID/g
Uptake [27]: 0.06 %ID/g
Uptake [28]: 0.48 %ID/g
Uptake [29]: 0.36 %ID/g
Uptake [30]: 0.28 %ID/g
Uptake [32]: 0.13 %ID/g
Uptake [33]: 0.09 %ID/g
Uptake [38]: 0.28 %ID/g
Uptake [39]: 0.36 %ID/g
Uptake [40]: 0.31 %ID/g
Uptake [41]: 0.28 %ID/g
Uptake [43]: 0.43 %ID/g
Uptake [44]: 0.1 %ID/g
Uptake [45]: 0.47 %ID/g
Uptake [46]: 0.12 %ID/g
